Screening data from PubChem.
DSG3 Ab inh = inhibitors of pemphigus antibody binding to human desmoglein-3; binding (percent of control), % at 10 µM; 310,000 compounds, 0.48% hits; P32926; DSG3-coupled beads, scFv-anti-DSG3-GFP binding, flow cytometry; active compounds read low;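 active means binding more than 3 SD below its plate's average and above zero; inconclusive means below that plate limit but binding exactly zero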;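 further: hits lower antibody fragment binding to DSG3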
Runt-SMMHC FRET = Runt domain-CBFb-SMMHC interaction inhibition; inhibition, % at 20 µM; Cerulean-Runt/Venus-CBFb-SMMHC FRET ratio 530/480, 1 h; Q01196+Q13951; 220,000 compounds, 0.74% hits;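 active means mean inhibition across duplicate retests at 20 µM reaching about 50%, limit read from the data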;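 further: 0% = DMSO wells and 100% = wells with excess untagged CBFb-SMMHC; inhibitors lower the FRET ratio by blocking Runt binding to CBFb-SMMHC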
p-CIP stab down = p/CIP protein destabilization; Q05BA5; F442A p/CIP-EGFP cells, EGFP fluorescence, 16 h; decrease of EGFP signal, % at 10 µM; 290,000 compounds, 0.01% hits; AID 1984;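 active means EGFP signal decrease of at least 30% at 10 µM or well 3 SD below plate mean, unless failing retest; inactive means the rest, including hits failing retest or dose response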
Hck Nef HTS = inhibitors of human Hck kinase activated by Nef; P08631; Recombinant Hck-YEEI plus Nef, Z-Lyte FRET kinase assay; inhibition, % at 20 µM; 220,000 compounds, 0.68% hits; AID 463187;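 active means Hck-Nef kinase inhibition above about 50%, limit read from the data; inactive means inhibition below that limit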;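 further: 0% = DMSO with Hck plus Nef and 100% = Hck alone without Nef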
Target sequence (P08631 whole entry, looked up): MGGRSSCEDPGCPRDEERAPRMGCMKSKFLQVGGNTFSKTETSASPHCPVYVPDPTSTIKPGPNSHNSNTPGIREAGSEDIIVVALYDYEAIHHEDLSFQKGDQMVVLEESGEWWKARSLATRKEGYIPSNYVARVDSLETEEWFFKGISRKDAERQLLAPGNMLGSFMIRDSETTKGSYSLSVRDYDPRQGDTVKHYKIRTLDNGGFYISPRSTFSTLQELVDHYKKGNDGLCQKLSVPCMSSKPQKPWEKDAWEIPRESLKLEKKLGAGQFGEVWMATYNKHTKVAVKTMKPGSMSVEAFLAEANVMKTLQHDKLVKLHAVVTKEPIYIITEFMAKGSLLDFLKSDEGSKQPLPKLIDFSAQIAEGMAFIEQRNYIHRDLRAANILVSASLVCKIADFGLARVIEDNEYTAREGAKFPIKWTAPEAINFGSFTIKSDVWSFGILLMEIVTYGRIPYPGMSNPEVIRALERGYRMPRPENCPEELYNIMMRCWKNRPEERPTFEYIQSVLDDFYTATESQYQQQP
RanGTP-Imp inh = inhibitors of RanGTP-importin-beta interaction, primary screen, biochemical, FRET, CFP-Ran, YFP-importin-beta, homogeneous | cell-free CFP-Ran/YFP-importin-beta FRET ratio | inhibition, % (no concentration beside the values) | 300,000 compounds, 1.1% hits;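 active means more than half of the replicate wells show a fall in the fluorescence ratio signal beyond about 16%, limit read from the data, passing the limit was not always enough; inconclusive means exactly half of the replicate wells pass the set limit; inactive means fewer than half of replicates pass the limit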;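 further: 0% = DMSO wells and 100% = Ran loaded with GDP instead of GTP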
Runt-CBFb FRET = blocks binding of human RUNX1 Runt domain to CBFb; Cerulean-Runt/Venus-CBFb FRET ratio 530/480, 1 h; AID 1496; 220,000 compounds, 0.46% hits; Q01196+Q13951; inhibition, % at 20 µM;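 active means inhibition over about 50% at 20 µM in the single-dose screen, limit read from the data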;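 further: 0% = DMSO wells and 100% = excess unlabeled CBFb competitor control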
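Assay system: Cerulean-tagged RUNX1 Runt domain (FRET donor) fusion protein / Amount: 100 nM each of Venus-CBFb and Cerulean-Runt domain / Medium: Tris buffer pH 7.5 with salts and BSA / Also added: Venus-CBFb 100 nM / Schedule: 1 h complex formation plus 1 h compound treatment, room temperature / Signal: FRET fluorescence / Read-out: loss of energy transfer signal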
Starred values were filed as active, the others as inactive; u = inconclusive; x = no result shown; ! = not active in a repeat. Sampled rows, rich in hits. Any-hit rate of the full collection: about 2.1%.

SMILES	DSG3 Ab inh	Runt-SMMHC FRET	p-CIP stab down	Hck Nef HTS	RanGTP-Imp inh	Runt-CBFb FRET
COC(=O)c1c(NC(=O)CCCC(=O)O)sc(C)c1C	112	-1	2	-2	-2	0
C=CCOC(=O)c1cc(-c2ccc(/C=C3\C(=O)NC(=O)C(C#N)=C3C)o2)ccc1Cl	115	0	-8	91*	x	18
COc1cccc(N=CC=C2OC(C)(C)C(C)(C)O2)c1	99	-4	21	23	9	-2
C/C=C\C(=O)Nc1cccc(C2=NOC3(C2)C[C@@H](C(N)=O)N(C(=O)C2(C)CC2)C3)c1 (some centres not stated)	112	-2	-7	29	-3	2
Cc1cc(C)c2c(=O)n(CC(=O)NC3CCCC3)sc2n1	81	53*	-6	-141	-2	2
Cc1ccc(Cc2c(C)c(C#N)c3[nH]c4ccccc4n3c2=O)cc1	88	2	-7	25	21*	-1
COc1cc(CNc2ccc(CNc3ncn[nH]3)cc2)cc(Cl)c1OCc1ccccc1	82*	-4	-4	1	3	-2
Cc1cccc(C(=O)N2CCCC(N3CCN(c4ccc(F)cc4)CC3)C2)n1 (configuration not stated)	99	x	-13	x	1	x
COc1ccc(N(CC(=O)Nc2ccc(F)c(Cl)c2)S(=O)(=O)c2c(C)noc2C)cc1	6.0*	2	-10	2	5	2
O=C(OCc1ccccc1)N1CCC2CC1c1cc(/C=C/CCCSc3ncccn3)ccc12 (configuration not stated)	101	x	x	x	x	x
Cc1[nH]n(-c2ccccc2)c(=O)c1N=Nc1cccc(C(=O)O)c1	92	x	-8	x	-3	x
CCCCCCNc1c([N+](=O)[O-])c(=O)sc2ccccc12	113	-4	10	-4	147*	0
COC(=O)c1cccc(-n2sc3ccccc3c2=O)c1	38*	x	x	x	x	x
COc1ccc(Br)cc1C1NC(=O)c2c(sc3c2CCN(C)C3)N1 (configuration not stated)	114	65*	-5	x	x	113*
CCCn1c(C)nc2c(c1=O)c1nc3ccccc3nc1n2CCC1=CCCCC1	106	64*	-1	5	1	22
CC(=O)OCC(=O)C12OC(C)(C)OC1CC1C3CC=C4CC(O)CCC4(C)C3CCC12C (configuration not stated)	111	x	x	x	x	x
CN(C(=O)Cn1cc(C(F)(F)F)cc(Cl)c1=O)C1CCS(=O)(=O)C1 (configuration not stated)	96	x	x	x	0	x
C[C@H]1[C@H](C)CC[C@]2(C(=O)O)CC[C@]3(C)C(=CC[C@@H]4[C@@]5(C)CC[C@H](O)C(C)(C)[C@@H]5CC[C@]43C)[C@H]12	98	-2	-11	28	-4	-2
Cc1ccc(/C=C/S(=O)(=O)NCCC(=O)NCc2ccc(F)cc2)cc1	74	x	x	x	x	x
Cc1ccc2c(c1)nnn2C1CCN(CC(=O)Nc2ccccc2N2CCOCC2)CC1	108	2	-10	-1	4	84*
CCOC(=O)c1cc2c(ccc3ccccc32)oc1=O	101	92*	2	23	u	85*
COc1ccc(N2CCN(S(=O)(=O)Cc3ccccc3)CC2)cc1	107	2	9	-15	-1	2
CCC(C(=O)NCCCN1CC(C)CC(C)C1)n1nc(C)c2sc3ccccc3c2c1=O (configuration not stated)	92	x	1	x	3	x
O=C(/C=C/C(=O)NCc1cccs1)NCc1cccs1	72*	-3	-8	18	1	-1
Cc1cccc(C)c1NC(=O)c1cnccn1	116	x	-8	x	2	x
CC(C)N1CC(C(=O)Nc2cccc([N+](=O)[O-])c2)CC1=O (configuration not stated)	99	x	4	x	0	x
O=C(CN1C(=O)NC2(CCCCCC2)C1=O)NCc1ccccc1	107	x	x	x	x	x
c1ccc(CN(CC2=NCCN2)c2ccccc2)cc1	14*!	2	-2	-1	u	0
CCc1ccc(C(=O)C(C)OC(=O)c2nc3nc(C)cc(C)n3n2)cc1 (configuration not stated)	104	x	x	x	3	x
COc1ccc(-n2c(SCC(=O)Nc3sc4c(c3C#N)CCCC4)nnc2-c2ccccc2OC)cc1	93	-3	8	6	1	-4
